Data: ChEMBL document CHEMBL1123923, “Steroidal silicon side-chain analogues as potential antifertility agents” (1987)

How the values were obtained:
Rattus norvegicus [1] = species on record: Rattus norvegicus; experiment: Antifertility activity measured as minimum protective dose for prevention of pregnancy in rats; assay type: functional; set-up: unit not given here
How it was run: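 Oral dosing in adult cycling female rats selected in the proestrous phase, 10 animals per dose, with treatment starting on the day of proestrus.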

[2] = target: T1, Estrogen receptor (Rattus norvegicus) (UniProt P06211+Q62986); experiment: Oral estrogenic activity in 21 day old immature ovariectomized rats at 1000 ug; assay type: functional
How it was run: (§1)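 Rats dosed orally with compound suspended in 0.5% (carboxymethyl)cellulose, 10 animals per dose, daily for 4 days starting on the day of ovariectomy. Autopsy on the day after the last dose. Read-outs were the increase in uterine weight and cornification of vaginal smears, taken from animals with open vaginas, compared against a standard estrogen.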

[3] = target: T1, Estrogen receptor (Rattus norvegicus); experiment: Oral estrogenic activity in 21 day old immature ovariectomized rats at 200 ug; assay type: functional; how it was run: as §1
[4] = target: T1, Estrogen receptor (Rattus norvegicus); experiment: Oral estrogenic activity in 21 day old immature ovariectomized rats at 500 ug; assay type: functional; how it was run: as §1
Rattus norvegicus [5] = species on record: Rattus norvegicus; experiment: Separation of antifertility from estrogenic activity in rats was measured; assay type: functional
[6] = target: T1, Estrogen receptor (Rattus norvegicus)

SMILES | Antifertility potency (Rattus norvegicus [1]) | Estrogenic potency [2] | Estrogenic potency [3] | Estrogenic potency [4] | Separation (Rattus norvegicus [5]) | Estrogenic potency [6]
CCC(C#C[C@]1(O)CC[C@H]2[C@@H]3CCc4cc(O)ccc4[C@H]3CC[C@@]21C)(CC)CC | 0 | 0 |  |  |  | 
CCCC[Si](C=C[C@]1(O)CC[C@H]2[C@@H]3CCc4cc(O)ccc4[C@H]3CC[C@@]21C)(CCCC)CCCC | 0 | 0 |  |  |  | 
C=C([C@]1(O)CC[C@H]2[C@@H]3CCc4cc(O)ccc4[C@H]3CC[C@@]21C)[Si](c1ccccc1)(c1ccccc1)c1ccccc1 | 0 |  | 0 |  |  | 
C=C([C@]1(O)CC[C@H]2[C@@H]3CCc4cc(O)ccc4[C@H]3CC[C@@]21C)[Si](CCCC)(CCCC)CCCC | 0 |  |  | 0 |  | 
CCC(C)[Si](C#C[C@]1(O)CC[C@H]2[C@@H]3CCc4cc(O)ccc4[C@H]3CC[C@@]21C)(CC)CC (stereo partly drawn) | 300 |  |  |  | 5 | 57
C[C@]12CC[C@@H]3c4ccc(O)cc4CC[C@H]3[C@@H]1CC[C@@]2(O)C#C[Si](C)(C)c1ccccc1 | 33 |  |  |  | 4.7 | 7
C[C@]12CC[C@@H]3c4ccc(O)cc4CC[C@H]3[C@@H]1CC[C@@]2(O)/C=C/[Si](c1ccccc1)(c1ccccc1)c1ccccc1 | 0 |  | 0 |  |  | 
C[C@]12CC[C@@H]3c4ccc(O)cc4CC[C@H]3[C@@H]1CC[C@@]2(O)C#C[Si](C)(C)C | 33 |  |  |  | 4.7 | 7
C[C@]12CC[C@@H]3c4ccc(O)cc4CC[C@H]3[C@@H]1CC[C@@]2(O)C#C[Si](C)(C)Cc1ccccc1 | 300 |  |  |  | 25 | 12
CC[Si](C)(C#C[C@]1(O)CC[C@H]2[C@@H]3CCc4cc(O)ccc4[C@H]3CC[C@@]21C)CC | 600 |  |  |  | 15 | 40
CC[Si](C#C[C@]1(O)CC[C@H]2[C@@H]3CCc4cc(O)ccc4[C@H]3CC[C@@]21C)(CC)C(C)(C)C | 300 |  |  |  | 10 | 31
